Laboratory results as given in ChEMBL document CHEMBL4396917, “Synthesis and biological evaluation of novel benzylidene-succinimide derivatives as noncytotoxic antiangiogenic inhibitors with anticolorectal cancer activity in vivo” (Eur J Med Chem, 2019).
Active and inactive are the calls of the source. The calls are words filed in the database; no cut-off is given here.

Assays:
HT-29 [1] = assay: Downregulation of VEGF mRNA expression in human HT-29 cells after 24 hrs by RT-qPCR assay; assay type: functional, cell-based
Summary of the method: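 HT29 cells treated with 1, 5, 10 or 20 μM for 24 h; total RNA extracted with TRIzol; SYBR Green qPCR, 40 cycles of 5 s at 95°C and 60 s at 60°C in 20-μL reactions.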

NCM460 = assay: Cytotoxicity against human NCM460 cells assessed as reduction in cell growth after 72 hrs by MTT assay; assay type: cell-based; details: NCM460, 72 h
HUVEC [2] = assay: Antiinvasive activity in HUVEC assessed as inhibition of VEGF-induced cell invasion at 20 uM after 6 hrs by crystal violet staining based transwell assay relative to control; assay type: functional; details: Homo sapiens
Summary of the method: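 Transwell: 1×10⁴ HUVECs in serum-free M200 in top chamber with vehicle or compound; bottom chamber M200 with 10% FBS; 6 h at 37°C; cells on membrane underside fixed in 4% paraformaldehyde, stained 0.1% crystal violet, imaged and counted.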

Aorta [3] = assay: Inhibition of VEGF-induced capillary sprouting in Sprague-Dawley rat aortic ring at 20 uM treated for every 3 days for 7 days measured on day 7 by inverted microscopy relative to control; assay type: functional
Summary of the method: (§1)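 Aortas from anesthetized Sprague-Dawley rats cut into 1-mm rings and embedded in Matrigel for 1 h at 37°C. Rings starved 1 day, then cultured in opti-MEM with 2.5% FBS and 30 ng/mL VEGF plus compound. Treatment renewed every 3 days for 7 days. Sprouting imaged on day 7 by inverted microscopy.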

[4] = Induction of apoptosis in human HT-29 cells assessed as viable cells at 10 uM after 24 hrs by Annexin V-FITC/propidium iodide staining based flow cytometric analysis (reference value: 80.8%); assay type: cell-based; details: read-out: Activity
[5] = molecular target: Vascular endothelial growth factor receptor 2 (Homo sapiens) (UniProt P35968); assay: Inhibition of VEGFR2 in VEGF-stimulated HUVEC assessed as downregulation of STAT3 phosphorylation at Tyr705 residue at 1 to 10 uM pre-incubated for 2 hrs followed by VEGF stimulation and measured after 15 mins by Western blot analysis; assay type: cell-based
Chain of Vascular endothelial growth factor receptor 2 (Homo sapiens) (P35968 whole entry): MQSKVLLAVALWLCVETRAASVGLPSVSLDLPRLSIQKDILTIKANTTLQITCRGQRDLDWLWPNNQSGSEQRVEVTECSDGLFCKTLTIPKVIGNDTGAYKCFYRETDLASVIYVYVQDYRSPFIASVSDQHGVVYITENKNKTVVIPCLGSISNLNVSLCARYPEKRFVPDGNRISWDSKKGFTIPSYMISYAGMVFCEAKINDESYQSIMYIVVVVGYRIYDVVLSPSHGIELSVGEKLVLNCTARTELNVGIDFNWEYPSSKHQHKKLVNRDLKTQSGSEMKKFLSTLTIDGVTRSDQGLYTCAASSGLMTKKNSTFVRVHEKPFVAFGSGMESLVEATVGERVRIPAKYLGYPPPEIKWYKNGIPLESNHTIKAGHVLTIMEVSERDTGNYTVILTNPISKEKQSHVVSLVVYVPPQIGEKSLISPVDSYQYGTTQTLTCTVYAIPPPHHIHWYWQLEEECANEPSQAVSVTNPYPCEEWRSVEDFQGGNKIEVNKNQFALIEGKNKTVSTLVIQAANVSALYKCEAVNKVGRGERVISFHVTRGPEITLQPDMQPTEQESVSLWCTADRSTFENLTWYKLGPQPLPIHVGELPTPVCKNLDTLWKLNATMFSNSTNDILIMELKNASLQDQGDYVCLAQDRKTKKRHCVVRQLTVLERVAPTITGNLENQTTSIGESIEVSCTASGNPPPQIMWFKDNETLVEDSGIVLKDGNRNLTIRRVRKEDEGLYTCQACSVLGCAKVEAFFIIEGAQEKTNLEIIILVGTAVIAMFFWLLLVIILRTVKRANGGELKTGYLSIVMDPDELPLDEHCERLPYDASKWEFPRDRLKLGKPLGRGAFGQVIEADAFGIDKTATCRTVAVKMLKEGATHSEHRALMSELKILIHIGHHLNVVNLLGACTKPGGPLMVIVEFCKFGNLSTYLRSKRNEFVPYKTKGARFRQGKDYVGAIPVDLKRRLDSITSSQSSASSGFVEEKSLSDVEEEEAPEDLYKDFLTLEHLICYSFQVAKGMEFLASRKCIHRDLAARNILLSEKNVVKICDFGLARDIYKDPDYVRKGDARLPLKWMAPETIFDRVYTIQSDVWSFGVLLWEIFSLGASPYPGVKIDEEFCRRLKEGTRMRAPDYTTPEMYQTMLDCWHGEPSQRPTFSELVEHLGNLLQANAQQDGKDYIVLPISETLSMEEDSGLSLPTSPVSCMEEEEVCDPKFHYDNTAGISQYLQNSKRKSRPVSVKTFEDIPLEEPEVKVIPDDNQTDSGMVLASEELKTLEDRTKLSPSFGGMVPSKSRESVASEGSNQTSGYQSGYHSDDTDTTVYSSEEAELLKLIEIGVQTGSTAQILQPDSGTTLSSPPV

HCT-116 = assay: Cytotoxicity against human HCT116 cells assessed as reduction in cell growth after 72 hrs by MTT assay; assay type: cell-based; details: HCT-116, 72 h
HUVEC [6] = assay: Effect on total FAK expression in VEGF-induced HUVEC at 1 to 20 uM pre-incubated for 2 hrs followed by VEGF stimulation and measured after 15 mins by Western blot analysis; assay type: ADME, cell-based; details: human, 0.25 h
Summary of the method: (§2)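 HUVECs serum-starved overnight, pretreated with compound (methods: 1, 2.5, 5, 10 μM for 2 h; legend: 1, 5, 10, 20 μM for 1.5 h), then VEGF 50 ng/mL (methods: VEGF165, 15 min; legend: 30 min); lysates equalized by Bradford, ~20 μg protein resolved on gradient SDS-PAGE, immunoblotted, ECL detection.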

HT-29 [7] = assay: Induction of apoptosis in human HT-29 cells assessed as early apoptotic cells at 10 uM after 24 hrs by Annexin V-FITC/propidium iodide staining based flow cytometric analysis (reference value: 1.9%); assay type: cell-based; details: ht-29, 24 h
HUVEC [8] = assay: Antiangiogenic activity against VEGF-induced HUVEC assessed as inhibition of cell proliferation preincubated for 30 mins followed by VEGF addition measured after 24 hrs by MTT assay; assay type: functional, cell-based; details: Homo sapiens
Summary of the method: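 HUVECs seeded 24 h, starved 16 h in M200 with 2% FBS, pretreated 30 min with compound at 0.1, 1, 10, 20 or 40 μM, then stimulated with VEGF (25 ng/mL) for 24 h; viability read by MTT; IC50 determined.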

Aorta [9] = assay: Inhibition of VEGF-induced capillary sprouting in Sprague-Dawley rat aortic ring treated for every 3 days for 7 days measured on day 7 by inverted microscopy; assay type: functional, tissue-based; summary of the method: as §1
HUVEC [10] = assay: Effect on total AKT expression in VEGF-induced HUVEC at 1 to 20 uM pre-incubated for 2 hrs followed by VEGF stimulation and measured after 15 mins by Western blot analysis; assay type: ADME, cell-based; details: human, 0.25 h; summary of the method: as §2
HT-29 [11] = assay: Downregulation of MMP2 expression in human HT-29 cells after 24 hrs by immunoblot analysis; assay type: functional, cell-based
Chorioallantoic membrane = assay: Antiangiogenic activity in Leghorn chicken fertilized egg chorioallantoic membrane assessed as reduction in number of blood vessel formation at 20 nmol measured after 48 hrs by CAM assay relative to saline treated control; assay type: functional, tissue-based; details: Gallus gallus
Summary of the method: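 Fertile Leghorn eggs incubated at 37.8°C, 40% humidity; window opened on day 7; compound, sunitinib or 0.9% NaCl mixed with DMSO applied on filter paper onto CAM; 48 h incubation, methanol fixation, photography; nascent vessels counted.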

HepG2 = assay: Cytotoxicity against human HepG2 cells assessed as reduction in cell growth after 72 hrs by MTT assay; assay type: cell-based; details: HepG2, 72 h
HT-29 [12] = assay: Induction of apoptosis in human HT-29 cells assessed as necrotic cells at 10 uM after 24 hrs by Annexin V-FITC/propidium iodide staining based flow cytometric analysis (reference value: 3.9%); assay type: cell-based; details: ht-29, 24 h
HUVEC [13] = assay: Induction of apoptosis in VEGF-stimulated HUVEC assessed as necrotic cells at 20 uM after 24 hrs by Annexin V-FITC/propidium iodide staining based flow cytometric analysis (reference value: 12.1%); assay type: cell-based; details: human
Summary of the method: (§3)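 HUVECs plated at 5×10^5 per well and treated 24 h with 1, 5, 10 or 20 μM. Detached and adherent cells were pooled, washed in ice-cold PBS and resuspended in fresh medium. 1×10^5 cells were stained with annexin-V-FITC in annexin-V buffer for 20 min in the dark, then PI (50 μg/mL) was added. Read-out by flow cytometry.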

[14] = Induction of apoptosis in human HT-29 cells assessed as viable cells at 1 uM after 24 hrs by Annexin V-FITC/propidium iodide staining based flow cytometric analysis (reference value: 80.8%); assay type: cell-based; details: read-out: Activity
[15] = Induction of apoptosis in human HT-29 cells assessed as viable cells at 20 uM after 24 hrs by Annexin V-FITC/propidium iodide staining based flow cytometric analysis (reference value: 80.8%); assay type: cell-based; details: read-out: Activity
[16] = Induction of apoptosis in VEGF-stimulated HUVEC assessed as viable cells at 20 uM after 24 hrs by Annexin V-FITC/propidium iodide staining based flow cytometric analysis (reference value: 69.6%); assay type: cell-based; details: human, read-out: Activity; summary of the method: as §3
SW480 = assay: Cytotoxicity against human SW480 cells assessed as reduction in cell growth after 72 hrs by MTT assay; assay type: cell-based; details: SW480, 72 h
HUVEC [17] = assay: Induction of apoptosis in VEGF-stimulated HUVEC assessed as late apoptotic cells at 20 uM after 24 hrs by Annexin V-FITC/propidium iodide staining based flow cytometric analysis (reference value: 11.3%); assay type: cell-based; details: human; summary of the method: as §3
[18] = molecular target: RAC-alpha serine/threonine-protein kinase (Homo sapiens) (UniProt P31749); assay: Inhibition of AKT1 (unknown origin) at 10 uM using myelin basic protein as substrate in presence of [gamma-33P]-ATP by scintillation counting analysis relative to control
Chain of RAC-alpha serine/threonine-protein kinase (Homo sapiens) (P31749 whole entry): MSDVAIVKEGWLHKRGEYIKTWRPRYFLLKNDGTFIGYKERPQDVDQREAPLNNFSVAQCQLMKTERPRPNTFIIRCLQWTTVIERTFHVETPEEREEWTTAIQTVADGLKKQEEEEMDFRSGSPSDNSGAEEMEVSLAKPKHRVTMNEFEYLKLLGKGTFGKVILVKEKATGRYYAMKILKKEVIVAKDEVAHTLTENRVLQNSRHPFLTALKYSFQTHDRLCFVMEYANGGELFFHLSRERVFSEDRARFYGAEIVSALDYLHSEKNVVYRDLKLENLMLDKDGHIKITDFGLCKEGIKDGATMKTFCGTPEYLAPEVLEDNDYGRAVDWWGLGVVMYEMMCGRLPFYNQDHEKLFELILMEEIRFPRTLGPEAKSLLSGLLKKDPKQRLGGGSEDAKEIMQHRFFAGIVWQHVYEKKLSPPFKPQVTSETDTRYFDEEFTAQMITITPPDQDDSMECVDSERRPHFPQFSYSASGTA
Summary of the method: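 Radiometric kinase assay: kinase (5–10 mU) in 25 mM Tris pH 7.5, 0.02 mM EGTA, 0.66 mg/mL myelin basic protein, magnesium acetate and [γ-33P]ATP. The reaction was started with Mg-ATP, run 40 min at room temperature and stopped with 3% phosphoric acid. Samples were spotted on P30 filters, washed with 75 mM phosphoric acid and methanol, then scintillation counted. Tested at 10 μM; mean of three independent experiments.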

Q: Which inhibition (HT-29 [1]) does the source give for `COc1ccc(NC(=O)c2cccc(/C=C3\CC(=O)N(c4ccc(C)cc4)C3=O)c2)cc1` here?
A: inactive

Q: And the IC50 (NCM460)?
A: > 100 µM

Q: And the inhibition at 20 µM (HUVEC [2])?
A: 70%

Q: And the inhibition at 20 µM (Aorta [3])?
A: 95%

Q: What about the viability at 24 h, 10 µM [4] of the same compound?
A: 77.2%

Q: And the inhibition [5]?
A: Active

Q: And the IC50 (HCT-116)?
A: > 100 µM

Q: What about the Activity (HUVEC [6]) of the same compound?
A: Not Active

Q: What about the Activity (HT-29 [7]) of the same compound?
A: 1.5%

Q: What about the IC50 (HUVEC [8]) of the same compound?
A: 8.56 µM

Q: What about the inhibition (Aorta [9]) of the same compound?
A: Dose-dependent effect

Q: And the Activity (HUVEC [10])?
A: Not Active

Q: What about the inhibition (HT-29 [11]) of the same compound?
A: Dose-dependent effect

Q: And the inhibition (Chorioallantoic membrane)?
A: 96.4%

Q: And the IC50 (HepG2)?
A: > 100 µM

Q: And the Activity (HT-29 [12])?
A: 2.3%

Q: And the Activity (HUVEC [13])?
A: 5.6%

Q: What about the viability at 24 h, 1 µM [14] of the same compound?
A: 79.9%

Q: What about the viability at 24 h, 20 µM [15] of the same compound?
A: 78.9%

Q: And the viability at 24 h, 20 µM [16]?
A: 74.5%

Q: And the IC50 (SW480)?
A: 93 µM

Q: What about the Activity (HUVEC [17]) of the same compound?
A: 10.1%

Q: What about the inhibition [18] of the same compound?
A: 50 to 70%
